Test results reported in ChEMBL document CHEMBL1122985, “Synthesis and evaluation of N,N'-bis(arylsulfonyl)hydrazines as antineoplastic agents” (1985).

How the values were obtained:
Format in all cases: functional
[1] = system: Mus musculus; assay: Percent change in the weight after administering a dose of 50 mg/kg to mice bearing L1210 leukemia
Method in brief: (§1)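 L1210 ascites cells were propagated in CDF₁ mice and 0.1 mL of a suspension at 10⁶ cells/mL in isotonic saline was implanted ip. Compound was given ip once daily for 6 consecutive days starting 24 h after implantation, as a fine suspension in Tween 80/saline (0.5 mL). Groups of five were used, with vehicle controls. The read-out was average body-weight change from onset to end of therapy.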

[2] = system: Mus musculus; assay: Percentage of average survival time of control/treated mice bearing the L1210 leukemia at a dose 100 mg/kg
Method in brief: (§2)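 L1210 ascites cells passaged in CDF1 mice, taken from 7-day donors, spun, diluted 10-fold in isotonic saline and set to 10^6 cells/mL by Coulter count; 0.1 mL given ip. Compound suspended in 2–3 drops 20% aqueous Tween 80 plus isotonic saline, 0.5 mL ip once daily for 6 days from 24 h after implant. Groups of five; vehicle-injected controls. %T/C = treated/control mean survival ×100.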

[3] = system: Mus musculus; assay: Percentage of average survival time of control/treated mice bearing the L1210 leukemia at a dose 150 mg/kg; method in brief: as §2
[4] = system: Mus musculus; assay: Percent change in the weight after administering a dose of 100 mg/kg to mice bearing L1210 leukemia; method in brief: as §1
[5] = system: Mus musculus; assay: Average survival time of treated mice bearing the L1210 leukemia at a dose 50 mg/kg; method in brief: as §2
[6] = system: Mus musculus; assay: Average survival time of treated mice bearing the L1210 leukemia at a dose 150 mg/kg; method in brief: as §2
[7] = system: Mus musculus; assay: Average survival time of treated mice bearing the L1210 leukemia at a dose 100 mg/kg; method in brief: as §2
[8] = system: Mus musculus; assay: Percentage of average survival time of control/treated mice bearing the L1210 leukemia at a dose 50 mg/kg; method in brief: as §2
[9] = system: Mus musculus; assay: Average survival time of control mice bearing L1210 leukemia at a dose 50 mg/kg; method in brief: as §2
[10] = system: Mus musculus; assay: Percent change in the weight after administering a dose of 150 mg/kg to mice bearing L1210 leukemia; method in brief: as §1
[11] = system: Mus musculus; assay: Percentage of average survival time of control/treated mice bearing P388 leukemia at a dose 150 mg/kg
[12] = system: Mus musculus; assay: Percentage of average survival time of control/treated mice bearing sarcoma 180 at a dose 50 mg/kg
[13] = system: Mus musculus; assay: Average survival time of mice bearing L1210 leukemia at a dose 50 mg/kg; method in brief: as §2
[14] = system: Mus musculus; assay: Percentage of average survival time of control/treated mice bearing sarcoma 180 at a dose 100 mg/kg

Compound	Average weight change [1]	T/C [2]	T/C [3]	Average weight change [4]	Survival time [5]	Survival time [6]	Survival time [7]	T/C [8]	Survival time [9]	Average weight change [10]	T/C [11]	T/C [12]	Survival time [13]	T/C [14]
CN(NC(=O)c1ccccc1)C(=O)c1ccccc1	2.5%	97%	97%	-2%	9.2 days	9.2 days	9.2 days	97%	9.5 days	-2%				
CN(NS(=O)(=O)c1ccc(Cl)cc1)S(=O)(=O)c1ccc(Cl)cc1	4%	124%		1.3%	11.4 days			120%	9.5 days	6.9%				
O=S(=O)(NNS(=O)(=O)c1ccccc1)c1ccccc1	-0.3%	97%	101%	5.8%	9.2 days	9.6 days	9.2 days	97%	9.5 days	0.8%				
COc1ccc(S(=O)(=O)NN(C)S(=O)(=O)c2ccc(OC)cc2)cc1	1.9%			-1.6%					9 days	4.1%	136%			
CN(NS(=O)(=O)c1ccc2ccccc2c1)S(=O)(=O)c1ccc2ccccc2c1	3%			-3.3%		9 days			9 days	4.1%				
Cc1ccc(S(=O)(=O)NN(C)S(=O)(=O)c2ccc(C)cc2)cc1	3.7%			0.8%					9.5 days			197%	14 days	
CN(NS(=O)(=O)c1ccccc1)S(=O)(=O)c1ccccc1	-4.8%			-5.2%		9.4 days			9 days	-13.5%				203%
